The text below walks through data of ChEMBL document CHEMBL4725282, “Discovery of a Conformationally Constrained Oxazolidinone with Improved Safety and Efficacy Profiles for the Treatment of Multidrug-Resistant Tuberculosis” (J Med Chem, 2020).

As a reminder, the Tmax is the time from dosing to the highest level. As usually defined, the half-life is how long it takes for the measured level to halve. One may read the IC50 as the point on the concentration scale where inhibition reaches its midpoint. Broadly, the Vd is the apparent volume that relates the amount in the body to the concentration in plasma or blood. Lower therefore signals confinement near the circulation.

Data set [1] is described as follows: Tmax in Balb/c mouse at 2.5 mg/kg, iv by LC-MS/MS analysis. Type of data set: ADME, organism-based. The note with it: in vivo. An outline of the steps: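 Female BALB/c mice, 20-25 g, five per route. Dosed 25 mg/kg p.o. in 0.5% carboxymethyl cellulose or 2.5 mg/kg i.v. in 10% DMSO/saline. Blood sampled 5 min-72 h (p.o.) or 2 min-48 h (i.v.), quantified by LC/MS/MS with ESI+. Parameters by non-compartmental analysis; F = (AUCpo×dose_iv)/(AUCiv×dose_po)×100%.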

The nature of data set [2]: Genotoxicity in CHO-WBL cells assessed as chromosome aberration at 90 to 397.1 ug/ml incubated for 3 hrs followed by compound washout and measured after 17 hrs in presence of S9 fraction by Giemsa staining based. The format is toxicity, subcellular, Cricetulus griseus. The note with it: chinese hamster, s9, 3 h, dose 90-397.1 µg/ml. An outline of the steps:
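CHO-WBL cells in McCoy's 5A with 10% FBS, seeded 20-24 h before treatment. Compound in DMSO, with or without serum-free S-9 mix. Treatment either 3 h, then HBSS wash and 17 h further culture, or 20 h; harvest at 20 h from treatment start. Colcemid 0.1 μg/mL for the final 2 h, hypotonic KCl, methanol:acetic acid fixation, Giemsa stain. 300 metaphases per concentration (150 per duplicate flask) scored.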

A short description of data set [3]: Half life in human hepatocytes at 2 uM by LC-MS/MS analysis. Type of data set: ADME, cell-based, Hepatocyte. An outline of the steps: (§1)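 Hepatocytes (male CD-1 mouse, male SD rat, male beagle dog, male cynomolgus monkey, pooled human), final 1 μM compound and 1 million cells/mL, made by mixing 2 μM compound with 2 million cells/mL. Incubated at 37 °C in a CO2 incubator; sampled at 0, 15, 30, 60, 90 and 120 min. Quenched with methanol/ACN containing 0.1% formic acid. Parent remaining measured by LC-MS/MS.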

Data set [4] can be described thus: Half life in Beagle dog hepatocytes at 2 uM by LC-MS/MS analysis. The format is ADME, cell-based, Canis lupus familiaris, Hepatocyte. An outline of the steps: as §1
Data set [5] can be described thus: Half life in CD-1 mouse hepatocytes at 2 uM by LC-MS/MS analysis. The format is ADME, cell-based, Hepatocyte. An outline of the steps:
as §1

The next data set deals with Cytochrome P450 3A4 (Homo sapiens, UniProt P08684). The data set can be described thus: Inhibition of CYP3A4 in human liver microsomes after 20 mins by LC-MS/MS analysis. Type of data set: ADME. The method in brief:
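Human liver microsomes (0.2 mg/mL) in phosphate buffer, 20 min incubation with compound at 0.1-50 μM alongside isoform-specific substrates and a positive control. Substrate remaining monitored by LC-MS/MS at each concentration; IC50 derived.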
On the technique in general: Liver microsomes are vesicles of endoplasmic reticulum, rich in cytochrome P450 enzymes.

Data set [6] in a line: Volume of distribution in Balb/c mouse at 2.5 mg/kg, iv by LC-MS/MS analysis. The format is ADME, organism-based. The note with it: in vivo.
For data set [7], the system named is Mycobacterium tuberculosis. As to the kind of experiment: Antitubercular activity against Mycobacterium tuberculosis H37Rv infected in Balb/c mouse assessed as lung bacterial burden by measuring colony forming unit at 100 mg/kg/day, po administered via gavage 5 times per week for 3 weeks starting from 10 days post-infection and measured 24 hrs post last dose (reference value: 7.102 +/- 0.152 log10CFU). The conditions noted are these: time 22 day. Type of data set: functional. An outline of the steps: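 Female SPF BALB/c mice, 6 per group, aerosol-infected with M. tuberculosis H37Rv to deposit 50-100 bacilli per lung. Compound suspended in 0.5% CMC, given by oral gavage from day 10 post-infection, 5 times per week for 3 weeks; controls got 0.5% CMC. Lungs harvested the day after the last dose, homogenised, diluted in HBSS, plated on 7H11 agar in duplicate, incubated 3 weeks at 37 °C. Result expressed as mean log10 CFU; t-test versus control.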

A short description of data set [8]: Toxicity in female Sprague-Dawley rat assessed as changes in neuropsychic symptoms at 50 to 450 mg/kg/day, po administered for 4 weeks followed by 2 week recovery period measured during last 24 hrs of recovery period. The format is organism-based. The note with it: in vivo, 672 h, dose 50-450 mg/kg/day. The method in brief:
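SD rats, 6-7 weeks old (96 in total), split into vehicle, 50, 150 and 450 mg/kg/day groups of 12 females and 12 males each, given oral doses once daily for 4 weeks, then 2 weeks of recovery. Mortality, body weight, food intake, eyes, urine and neuropsychic signs were observed. Organ and bone marrow histopathology was done on 8 rats per sex per group after the last dose and on the remaining 4 per sex after 14 days of recovery.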

The nature of data set [9]: Toxicity in male Sprague-Dawley rat assessed as mortality at 50 to 450 mg/kg/day, po administered for 4 weeks. Type of data set: organism-based. The note with it: in vivo, 672 h, dose 50-450 mg/kg/day.
Data set [10] is described as follows: Toxicity in female Sprague-Dawley rat assessed as change in white blood cell count at 150 mg/kg/day, po administered for 4 weeks followed by 2 week recovery period (Rvb =3.61 +/- 0.75 10^9/L). The conditions noted are these: in vivo, 672 h. Type of data set: organism-based.
The nature of data set [11]: Toxicity in male Sprague-Dawley rat assessed as change in white blood cell count at 150 mg/kg/day, po administered for 4 weeks followed by 2 week recovery period (Rvb =6.12 +/- 1.10 10^9/L). The format is organism-based. The conditions noted are these: in vivo, 672 h. The method in brief: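 SD rats aged 6-7 weeks, 24 per group (12 female, 12 male): vehicle, 50, 150 or 450 mg/kg/day given orally once daily for 4 weeks, then 2-week recovery. 8 per sex per group dissected after the last dose and 4 per sex after 14-day recovery. Hematology included WBC count, reported as mean ± SD (n = 12), compared with vehicle.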

The nature of data set [12]: Toxicity in female Sprague-Dawley rat assessed as change in red blood cell count at 150 mg/kg/day, po administered for 4 weeks followed by 2 week recovery period (Rvb =7.32 +/- 0.20 10^12/L). The format is organism-based. The note with it: in vivo, 672 h.
Data set [13] is described as follows: Toxicity in male Sprague-Dawley rat assessed as change in hematocrit level at 150 mg/kg/day, po administered for 4 weeks followed by 2 week recovery period (Rvb =45.2 +/- 1.7 %). The conditions noted are these: in vivo, 672 h. Type of data set: organism-based.
Data set [14] in a line: Toxicity in female Sprague-Dawley rat assessed as change in reticulocyte level at 150 mg/kg/day, po administered for 4 weeks followed by 2 week recovery period (Rvb =2.85 +/- 0.53 %). The format is organism-based. The conditions noted are these: in vivo, 672 h.
A short description of data set [15]: Toxicity in female Sprague-Dawley rat assessed as change in red blood cell count at 450 mg/kg/day, po administered for 4 weeks followed by 2 week recovery period (Rvb =7.32 +/- 0.20 10^12/L). The format is organism-based. The note with it: in vivo, 672 h.
The nature of data set [16]: Toxicity in female Sprague-Dawley rat assessed as change in platelet count at 450 mg/kg/day, po administered for 4 weeks followed by 2 week recovery period (Rvb =1051 +/- 122 10^9/L). Type of data set: organism-based. The note with it: in vivo, 672 h.
Data set [17] is described as follows: Toxicity in female Sprague-Dawley rat assessed as change in mean corpuscular volume at 450 mg/kg/day, po administered for 4 weeks followed by 2 week recovery period (Rvb =56.1 +/- 0.8 fL). The note with it: in vivo, 672 h. Type of data set: organism-based.
Data set [18] in a line: Toxicity in female Sprague-Dawley rat assessed as change in hemoglobin count at 450 mg/kg/day, po administered for 4 weeks followed by 2 week recovery period (Rvb =136 +/- 7 g/L). The format is organism-based. The conditions noted are these: in vivo, 672 h.
Data set [19] can be described thus: Toxicity in male Sprague-Dawley rat assessed as change in reticulocyte level at 450 mg/kg/day, po administered for 4 weeks followed by 2 week recovery period (Rvb =2.48 +/- 0.34 %). Type of data set: organism-based. The note with it: in vivo, 672 h.
A short description of data set [20]: Toxicity in male Sprague-Dawley rat assessed as change in neutrophil level at 450 mg/kg/day, po administered for 4 weeks followed by 2 week recovery period (Rvb =15.9 +/- 3.4 %). The format is organism-based. The conditions noted are these: in vivo, 672 h.

Chain of Cytochrome P450 3A4 (P08684 whole entry, canonical isoform): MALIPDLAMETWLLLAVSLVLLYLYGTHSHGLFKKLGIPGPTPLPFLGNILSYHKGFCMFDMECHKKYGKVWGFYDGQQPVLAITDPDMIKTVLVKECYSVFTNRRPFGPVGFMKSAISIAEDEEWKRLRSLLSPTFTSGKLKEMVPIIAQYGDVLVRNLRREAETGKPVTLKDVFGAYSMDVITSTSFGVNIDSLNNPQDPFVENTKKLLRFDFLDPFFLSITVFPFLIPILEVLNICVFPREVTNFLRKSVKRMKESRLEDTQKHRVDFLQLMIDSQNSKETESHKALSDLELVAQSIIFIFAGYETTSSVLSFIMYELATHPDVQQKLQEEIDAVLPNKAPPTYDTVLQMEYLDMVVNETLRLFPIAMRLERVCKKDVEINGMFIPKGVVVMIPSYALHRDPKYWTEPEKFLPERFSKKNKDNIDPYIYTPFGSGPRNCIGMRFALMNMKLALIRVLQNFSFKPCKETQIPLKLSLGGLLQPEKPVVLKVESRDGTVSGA

As for `CC(=O)NC[C@@H]1OC(=O)N2c3cc(F)c(N4CC[S+]([O-])CC4)cc3OC[C@@H]12`, the Tmax in [1] was 0.7 h. Moreover, in [2], the Activity entry is “Non-Toxic”.
With `CC(=O)NC[C@@H]1OC(=O)N2c3cc(F)c(N4CCSCC4)cc3OC[C@@H]12`, the half-life at 2 µM in data set [3] is above 8.33 h; in [4], 1.13 h; in data set [5] it was 1.27 h. On Cytochrome P450 3A4, this compound returned an IC50 above 50 µM. This compound also came in with a distribution volume (Vd) in data set [6] of 2.72 L/kg. In addition, the Activity is listed as 1.954 log10CFU in data set [7]; “Non-Toxic” in data set [8]; “Non-Toxic” in [9]; 3.04 10^9/L in data set [10]; 6.11 10^9/L in data set [11]; 6.61 10^12/L in [12]. Moreover, the Activity in [13] is reported as 44.5%; in [14], 2.89%; in data set [15], 6.53 10^12/L; in data set [16] it was 735 10^9/L; in data set [17] it was 56.5 fL; in data set [18] it was 122 g/L. Besides, the Activity is 2.99% in data set [19] and 13.7% in data set [20].
